Laboratory results from ChEMBL document CHEMBL3124917, “Design, synthesis, and biological evaluation of deuterated C-aryl glycoside as a potent and long-acting renal sodium-dependent glucose cotransporter 2 inhibitor for the treatment of type 2 diabetes” (J Med Chem, 2014).

Columns and labels:
Rattus norvegicus [1] = assay: Antidiabetic activity in Sprague-Dawley rat assessed as urinary glucose excretion at 1 mg/kg, po administered 1 hr prior to glucose challenge measured after 1 to 4 hrs relative to dapagliflozin; assay type: functional, Urine
Procedure, shortened: (§1)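 Overnight-fasted Sprague-Dawley rats, n = 3 per group, dosed 1 mg/kg by oral gavage in 30% PEG400; controls received vehicle. Oral glucose (2 g/kg, 10 mL/kg) given 1 h post-dose. Urine collected in metabolic cages at 0–4 and 4–24 h, glucose measured on a biochemistry analyzer. Expressed as % of reference positive control; mean ± SD.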

Rattus norvegicus [2] = assay: Antidiabetic activity in Sprague-Dawley rat assessed as urinary glucose excretion at 1 mg/kg, po administered 1 hr prior to glucose challenge measured after 4 to 24 hrs relative to dapagliflozin; assay type: functional, Urine; procedure, shortened: as §1
Canis familiaris [3] = assay: Antidiabetic activity in Beagle dog assessed as urinary glucose excretion at 0.03 mg/kg, po administered 1 hr prior to glucose challenge measured after 8 to 24 hrs relative to dapagliflozin; assay type: functional, Canis lupus familiaris, Urine
Procedure, shortened: (§2)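 Overnight-fasted beagle dogs, n = 3 per group, given 0.03 mg/kg orally by gavage in 10% PEG400; vehicle controls received 10% PEG400. Oral glucose (2 g/kg, 5 mL/kg) given 1 h post-dose. Expressed as % of reference positive control; mean ± SD.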

Rattus norvegicus [4] = assay: Antidiabetic activity in Sprague-Dawley rat assessed as urinary glucose excretion at 1 mg/kg, po administered 1 hr prior to glucose challenge measured after 1 to 24 hrs relative to dapagliflozin; assay type: functional, Urine; procedure, shortened: as §1
Canis familiaris [5] = assay: Antidiabetic activity in Beagle dog assessed as urinary glucose excretion at 0.03 mg/kg, po administered 1 hr prior to glucose challenge measured after 1 to 8 hrs relative to dapagliflozin; assay type: functional, Canis lupus familiaris, Urine
Procedure, shortened: as §2, with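 “post-dose. Urine collected in metabolic cages at 0–8 and 8–24 h, glucose read on a biochemistry analyzer.” for “post-dose.”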

Canis familiaris [6] = assay: Antidiabetic activity in Beagle dog assessed as urinary glucose excretion at 0.03 mg/kg, po administered 1 hr prior to glucose challenge measured after 1 to 24 hrs relative to dapagliflozin; assay type: functional, Canis lupus familiaris, Urine
Procedure, shortened: as §2, with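 “post-dose. Urine collected in metabolic cages at 0–8 and 8–24 h, glucose read on a biochemistry analyzer.” for “post-dose.”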

[7] = AUC (0 to infinity) in Sprague-Dawley rat at 3 mg/kg, po by LC-MS/MS analysis; assay type: ADME, organism-based; design: time infinity, dose 3 mg/kg, route oral; settings: plasma
Procedure, shortened: (§3)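 Male Sprague-Dawley rats, n = 4 per group, overnight-fasted. Oral gavage of 3 or 1 mg/kg in 30% PEG400; i.v. arm at 1 mg/kg. Orbital plexus blood taken under ether at 0.083–24 h; plasma deproteinized and assayed by LC-MS/MS. Noncompartmental parameters derived; mean ± SD reported.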

[8] = molecular target: T1, Sodium/glucose cotransporter 1 (Homo sapiens, UniProt P13866); assay: Inhibition of full length human SGLT1 assessed as methyl-alpha-D-[U-14C]glucopyranoside uptake after 2 hrs by cell-based topcount scintillation counting analysis
T1 sequence (P13866 whole entry): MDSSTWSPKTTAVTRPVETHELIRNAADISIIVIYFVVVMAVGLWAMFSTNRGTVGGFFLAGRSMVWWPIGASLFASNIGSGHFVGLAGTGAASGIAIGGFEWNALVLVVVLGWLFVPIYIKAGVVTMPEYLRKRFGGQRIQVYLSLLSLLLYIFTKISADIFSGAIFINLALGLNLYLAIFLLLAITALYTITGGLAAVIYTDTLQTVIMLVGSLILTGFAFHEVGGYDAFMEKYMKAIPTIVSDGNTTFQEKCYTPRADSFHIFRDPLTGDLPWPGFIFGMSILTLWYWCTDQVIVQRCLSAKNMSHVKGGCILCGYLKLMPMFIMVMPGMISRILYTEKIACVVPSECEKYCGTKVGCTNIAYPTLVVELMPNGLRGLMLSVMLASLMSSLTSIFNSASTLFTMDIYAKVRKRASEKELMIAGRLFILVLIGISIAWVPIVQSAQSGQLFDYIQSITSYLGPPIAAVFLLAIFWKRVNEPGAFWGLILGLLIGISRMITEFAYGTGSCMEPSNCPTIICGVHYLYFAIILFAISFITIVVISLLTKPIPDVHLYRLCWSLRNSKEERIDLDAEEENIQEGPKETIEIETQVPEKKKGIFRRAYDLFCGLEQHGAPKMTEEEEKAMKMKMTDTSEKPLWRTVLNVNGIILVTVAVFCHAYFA

[9] = molecular target: T2, Sodium/glucose cotransporter 2 (Homo sapiens, UniProt P31639); assay: Inhibition of full length human SGLT2 assessed as methyl-alpha-D-[U-14C]glucopyranoside uptake after 1.5 hrs by cell-based topcount scintillation counting analysis
T2 sequence (P31639 whole entry): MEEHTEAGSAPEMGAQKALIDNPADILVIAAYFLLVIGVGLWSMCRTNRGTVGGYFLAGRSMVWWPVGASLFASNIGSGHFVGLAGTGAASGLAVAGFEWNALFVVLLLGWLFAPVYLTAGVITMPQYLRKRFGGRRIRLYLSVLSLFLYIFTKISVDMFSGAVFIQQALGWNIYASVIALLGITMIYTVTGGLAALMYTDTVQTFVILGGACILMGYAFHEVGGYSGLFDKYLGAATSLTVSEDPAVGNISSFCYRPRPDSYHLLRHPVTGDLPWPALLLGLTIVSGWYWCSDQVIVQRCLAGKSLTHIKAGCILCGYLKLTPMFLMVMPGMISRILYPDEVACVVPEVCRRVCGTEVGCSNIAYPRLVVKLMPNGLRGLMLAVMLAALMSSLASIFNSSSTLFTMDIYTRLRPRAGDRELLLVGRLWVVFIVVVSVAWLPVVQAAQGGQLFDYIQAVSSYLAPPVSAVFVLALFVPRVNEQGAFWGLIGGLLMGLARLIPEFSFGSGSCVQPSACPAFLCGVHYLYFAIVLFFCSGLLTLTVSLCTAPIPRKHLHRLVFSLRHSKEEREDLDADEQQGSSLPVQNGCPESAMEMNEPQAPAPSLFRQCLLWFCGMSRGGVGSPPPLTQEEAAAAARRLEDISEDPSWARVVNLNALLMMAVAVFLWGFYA

[10] = Half life in Sprague-Dawley rat at 3 mg/kg, po by LC-MS/MS analysis; assay type: ADME, organism-based; design: dose 3 mg/kg, route oral; settings: in vivo; procedure, shortened: as §3
[11] = Tmax in Sprague-Dawley rat at 3 mg/kg, po by LC-MS/MS analysis; assay type: ADME, organism-based; design: dose 3 mg/kg, route oral; settings: in vivo; procedure, shortened: as §3
[12] = Cmax in Sprague-Dawley rat at 3 mg/kg, po by LC-MS/MS analysis; assay type: ADME, organism-based; design: dose 3 mg/kg, route oral; settings: in vivo; procedure, shortened: as §3
[13] = Drug metabolism in Sprague-Dawley rat assessed as compound remaining at 50 mg/kg, po after 5 days by HPLC analysis; assay type: ADME, organism-based; design: dose 50 mg/kg, route oral; settings: in vivo, read-out: Drug metabolism

Row | Compound | AUC(0-inf) [7] [ng·h/mL] | IC50 [8] [µM] | IC50 [9] [µM] | half-life [10] [h] | Tmax [11] [h] | Cmax [12] [ng/mL] | remaining at 120 h [13] [%] | Activity (Rattus norvegicus [1]) [mg] | Activity (Rattus norvegicus [2]) [mg] | Activity (Canis familiaris [3]) [mg] | Activity (Rattus norvegicus [4]) [mg] | Activity (Canis familiaris [5]) [mg] | Activity (Canis familiaris [6]) [mg]
1 | [2H][C@@]1(c2ccc(Cl)c(Cc3ccc(OCC)cc3)c2)O[C@H](CO)[C@@H](O)[C@H](O)[C@H]1O | – | – | – | – | – | – | – | 193 | 2460 | 8910 | 2650 | 3760 | 12700
2 | [2H]C([2H])(c1ccc(OC([2H])([2H])C([2H])([2H])[2H])cc1)c1cc([C@@H]2O[C@H](CO)[C@@H](O)[C@H](O)[C@H]2O)ccc1Cl | 22400 | – | – | – | – | – | – | 137 | 1940 | 11000 | 2080 | 4360 | 15400
3 | CCOc1ccc(Cc2cc([C@@H]3O[C@H](CO)[C@@H](O)[C@H](O)[C@H]3O)ccc2Cl)cc1 [DAPAGLIFLOZIN] | 11700 | – | – | – | – | – | 43 | – | – | – | – | – | –

Now from value to molecule, other results behind:

Row | AUC(0-inf) [7] [ng·h/mL] | IC50 [8] [µM] | IC50 [9] [µM] | half-life [10] [h] | Tmax [11] [h] | Cmax [12] [ng/mL] | remaining at 120 h [13] [%] | Compound | Activity (Rattus norvegicus [1]) [mg] | Activity (Rattus norvegicus [2]) [mg] | Activity (Canis familiaris [3]) [mg] | Activity (Rattus norvegicus [4]) [mg] | Activity (Canis familiaris [5]) [mg] | Activity (Canis familiaris [6]) [mg]
4 | – | 7 | 0.0068 | – | – | – | – | [2H]C([2H])([2H])Oc1ccc(C([2H])([2H])c2cc([C@]3([2H])O[C@H](CO)[C@@H](O)[C@H](O)[C@H]3O)ccc2Cl)cc1 | 166 | 1480 | – | 1650 | – | –
5 | 5350 | – | – | 5.66 | 0.75 | 1400 | – | [2H]C([2H])([2H])Oc1ccc(C([2H])([2H])c2cc([C@@H]3O[C@H](CO)[C@@H](O)[C@H](O)[C@H]3O)ccc2Cl)cc1 | 101 | 1990 | – | 2100 | – | –
